Laboratory results: ChEMBL document CHEMBL1208782, “Synthesis and pharmacological validation of a novel series of non-steroidal FXR agonists” (Bioorg Med Chem Lett, 2010)
Active and inactive are the calls of the source. No cut-off for these calls is given here.

Columns and labels:
[1] = Plasma concentration in db/db mouse at 5 mg/kg, po after 30 mins; type: ADME, organism-based; parameters: dose 5 mg/kg, route oral; conditions: read-out: Drug uptake
Procedure, shortened: (§1)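 Single dose to mice, 5 mg/kg po or 1 mg/kg iv. Plasma was sampled at 5, 10, 30, 90 and 240 min. Only parent compound was measured, in ng/mL.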

[2] = Plasma concentration in db/db mouse at 5 mg/kg, po after 90 mins; type: ADME, organism-based; parameters: dose 5 mg/kg, route oral; conditions: read-out: Drug uptake; procedure, shortened: as §1
Estrogen receptor beta = Estrogen receptor beta (Homo sapiens, UniProt Q92731); assay: Agonist activity at ERbeta-LBD expressed in HEK293 cells assessed as Gal4-DBD interaction by cellular mammalian one hybrid assay; type: functional, cell-based
Estrogen receptor beta, sequence (Q92731 whole entry, the tested form may be a part): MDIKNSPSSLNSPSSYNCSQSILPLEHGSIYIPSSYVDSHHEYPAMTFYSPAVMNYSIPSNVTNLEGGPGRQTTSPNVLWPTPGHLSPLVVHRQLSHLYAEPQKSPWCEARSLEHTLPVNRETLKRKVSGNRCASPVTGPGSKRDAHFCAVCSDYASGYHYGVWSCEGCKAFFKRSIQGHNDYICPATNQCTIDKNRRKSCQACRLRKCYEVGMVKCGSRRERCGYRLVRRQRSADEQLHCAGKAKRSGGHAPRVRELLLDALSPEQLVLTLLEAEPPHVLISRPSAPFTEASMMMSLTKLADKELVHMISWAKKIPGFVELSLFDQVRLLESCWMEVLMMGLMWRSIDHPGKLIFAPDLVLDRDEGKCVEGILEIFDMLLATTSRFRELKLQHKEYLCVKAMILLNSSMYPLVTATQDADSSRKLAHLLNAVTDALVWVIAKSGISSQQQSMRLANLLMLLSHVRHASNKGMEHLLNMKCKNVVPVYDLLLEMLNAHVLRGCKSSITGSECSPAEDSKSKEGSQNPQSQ

[3] = Plasma concentration in db/db mouse at 25 mg/kg bid after 4 hrs by LC/MS-MS analysis; type: ADME, organism-based; parameters: dose 25 mg/kg; conditions: read-out: Drug uptake
Procedure, shortened: (§2)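 db/db mice were dosed twice daily for 12 days. Plasma and liver concentrations were determined 4 h and 24 h after the last administration.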

[4] = biological target: Peroxisome proliferator-activated receptor alpha (Homo sapiens, UniProt Q07869); assay: Agonist activity at PPARalpha-LBD expressed in HEK293 cells assessed as Gal4-DBD interaction by cellular mammalian one hybrid assay; type: functional, cell-based
Peroxisome proliferator-activated receptor alpha, sequence (Q07869 whole entry, the tested form may be a part): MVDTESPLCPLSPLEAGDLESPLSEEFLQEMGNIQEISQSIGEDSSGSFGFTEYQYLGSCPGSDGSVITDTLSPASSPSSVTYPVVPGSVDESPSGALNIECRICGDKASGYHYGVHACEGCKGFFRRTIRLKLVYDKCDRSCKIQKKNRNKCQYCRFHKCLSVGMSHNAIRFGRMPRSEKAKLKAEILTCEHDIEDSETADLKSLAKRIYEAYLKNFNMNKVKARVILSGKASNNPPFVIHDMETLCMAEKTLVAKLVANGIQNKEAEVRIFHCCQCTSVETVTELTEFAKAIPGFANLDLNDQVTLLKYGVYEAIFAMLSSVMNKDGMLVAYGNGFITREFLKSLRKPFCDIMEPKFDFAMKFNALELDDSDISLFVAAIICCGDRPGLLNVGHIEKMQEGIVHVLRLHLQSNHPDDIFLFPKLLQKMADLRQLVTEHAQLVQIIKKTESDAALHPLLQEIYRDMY

Mus musculus [5] = assay: Reduction in total plasma cholesterol level in db/db mouse at 1 mg/kg bid after 12 days; type: functional
Procedure, shortened: (§3)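 C57BL/KSK-mLep^db/mLep^db mice were dosed orally at 1, 5 and 25 mg/kg b.i.d. for 12 days. Total plasma triglycerides and total plasma cholesterol were measured, with cholesterol reported as mg/dl. Significance was given at p<0.05, <0.01 and <0.001 levels.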

[6] = Drug level in db/db mouse bile measured metabolites as carboxylic acid at 1 mg/kg, iv after 240 mins; type: ADME, organism-based; parameters: dose 1 mg/kg, route intravenous; conditions: in vivo, 4 h
[7] = Oral bioavailability in db/db mouse at 5 mg/kg, po; type: ADME, organism-based; conditions: in vivo
Procedure, shortened: (§4)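 Derived from the single-dose mouse plasma time courses of parent compound, 5-240 min. Dosing was 5 mg/kg po or 1 mg/kg iv. Volume of distribution is in mL/kg, clearance in mL/h/kg, and oral bioavailability in %.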

Liver [8] = assay: Drug level in db/db mouse liver measured metabolites as glucuronide at 5 mg/kg, po after 240 mins; type: ADME, organism-based; parameters: dose 5 mg/kg, route oral; conditions: in vivo, 4 h
Procedure, shortened: (§5)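 Mice got a single dose, 5 mg/kg po or 1 mg/kg iv. Liver and bile were sampled 240 min after dosing. Parent carboxylic acid, its acyl-glucuronide and its taurine amide were quantified separately, in ng/mL. Glucuronide identity was confirmed by glucuronidase digestion of bile or bile extracts, which regenerated the parent.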

[9] = Drug level in db/db mouse bile measured metabolites as glucuronide at 1 mg/kg, iv after 240 mins; type: ADME, organism-based; parameters: dose 1 mg/kg, route intravenous; conditions: in vivo, 4 h
Liver [10] = assay: Drug level in db/db mouse liver measured metabolites as carboxylic acid at 1 mg/kg, iv after 240 mins; type: ADME, organism-based; parameters: dose 1 mg/kg, route intravenous; conditions: in vivo, 4 h; procedure, shortened: as §5
[11] = Plasma concentration in db/db mouse at 1 mg/kg, iv after 240 mins; type: ADME, organism-based; parameters: dose 1 mg/kg, route intravenous; conditions: read-out: Drug uptake; procedure, shortened: as §1
Mus musculus [12] = assay: Volume of distribution in db/db mouse at 5 mg/kg, po; type: ADME, organism-based; parameters: dose 5 mg/kg, route oral; conditions: in vivo; procedure, shortened: as §4
Mus musculus [13] = assay: Volume of distribution in db/db mouse at 1 mg/kg, iv; type: ADME, organism-based; parameters: dose 1 mg/kg, route intravenous; conditions: in vivo; procedure, shortened: as §4
[14] = Clearance in db/db mouse at 1 mg/kg, iv; type: ADME, organism-based; parameters: dose 1 mg/kg, route intravenous; conditions: in vivo
Procedure, shortened: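 Mice received a single dose of 5 mg/kg po or 1 mg/kg iv. Plasma was sampled at 5, 10, 30, 90 and 240 min and the parent compound alone was measured (ng/mL). Clearance (mL/h/kg), Vd (mL/kg) and oral bioavailability were derived from these plasma profiles.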

[15] = Plasma concentration in db/db mouse at 5 mg/kg, po after 240 mins; type: ADME, organism-based; parameters: dose 5 mg/kg, route oral; conditions: read-out: Drug uptake; procedure, shortened: as §1
[16] = Drug level in db/db mouse bile measured metabolites as taurine amide at 1 mg/kg, iv after 240 mins; type: ADME, organism-based; parameters: dose 1 mg/kg, route intravenous; conditions: in vivo, 4 h; procedure, shortened: as §5
Liver [17] = assay: Drug level in db/db mouse liver measured metabolites as glucuronide at 1 mg/kg, iv after 240 mins; type: ADME, organism-based; parameters: dose 1 mg/kg, route intravenous; conditions: in vivo, 4 h; procedure, shortened: as §5
[18] = biological target: Peroxisome proliferator-activated receptor gamma (Homo sapiens, UniProt P37231); assay: Agonist activity at PPARgamma-LBD expressed in HEK293 cells assessed as Gal4-DBD interaction by cellular mammalian one hybrid assay; type: functional, cell-based
Peroxisome proliferator-activated receptor gamma, sequence (P37231 whole entry, the tested form may be a part): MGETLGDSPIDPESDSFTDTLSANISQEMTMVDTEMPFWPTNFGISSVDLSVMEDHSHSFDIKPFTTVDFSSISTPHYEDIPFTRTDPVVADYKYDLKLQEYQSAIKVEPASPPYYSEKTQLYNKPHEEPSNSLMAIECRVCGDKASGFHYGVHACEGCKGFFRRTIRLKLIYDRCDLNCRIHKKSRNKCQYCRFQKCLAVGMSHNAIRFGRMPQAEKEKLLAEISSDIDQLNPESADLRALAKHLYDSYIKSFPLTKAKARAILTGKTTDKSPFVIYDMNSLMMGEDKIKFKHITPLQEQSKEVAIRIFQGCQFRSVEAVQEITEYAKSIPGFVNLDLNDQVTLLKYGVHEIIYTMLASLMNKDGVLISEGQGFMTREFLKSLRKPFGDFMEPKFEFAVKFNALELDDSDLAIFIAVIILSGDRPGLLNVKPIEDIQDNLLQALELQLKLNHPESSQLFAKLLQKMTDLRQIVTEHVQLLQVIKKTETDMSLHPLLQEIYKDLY

[19] = Plasma concentration in db/db mouse at 1 mg/kg, iv after 10 mins; type: ADME, organism-based; parameters: dose 1 mg/kg, route intravenous; conditions: read-out: Drug uptake; procedure, shortened: as §1
[20] = Plasma concentration in db/db mouse at 25 mg/kg bid after 24 hrs by LC/MS-MS analysis; type: ADME, organism-based; parameters: dose 25 mg/kg; conditions: read-out: Drug uptake; procedure, shortened: as §2
[21] = Drug level in db/db mouse bile measured metabolites as glucuronide at 5 mg/kg, po after 240 mins; type: ADME, organism-based; parameters: dose 5 mg/kg, route oral; conditions: in vivo, 4 h
[22] = Plasma concentration in db/db mouse at 1 mg/kg, iv after 30 mins; type: ADME, organism-based; parameters: dose 1 mg/kg, route intravenous; conditions: read-out: Drug uptake; procedure, shortened: as §1
[23] = Drug level in db/db mouse bile measured metabolites as carboxylic acid at 5 mg/kg, po after 240 mins; type: ADME, organism-based; parameters: dose 5 mg/kg, route oral; conditions: in vivo, 4 h
Mus musculus [24] = assay: Reduction in total plasma triglyceride level in db/db mouse at 1-25 mg/kg bid after 12 days; type: functional, organism-based; procedure, shortened: as §3
[25] = Drug level in db/db mouse bile measured metabolites as taurine amide at 5 mg/kg, po after 240 mins; type: ADME, organism-based; parameters: dose 5 mg/kg, route oral; conditions: in vivo, 4 h; procedure, shortened: as §5
Liver [26] = assay: Drug level in db/db mouse liver measured metabolites as taurine amide at 5 mg/kg, po after 240 mins; type: ADME, organism-based; parameters: dose 5 mg/kg, route oral; conditions: in vivo, 4 h; procedure, shortened: as §5
Liver [27] = assay: Drug level in db/db mouse liver measured metabolites as taurine amide at 1 mg/kg, iv after 240 mins; type: ADME, organism-based; parameters: dose 1 mg/kg, route intravenous; conditions: in vivo, 4 h; procedure, shortened: as §5

concentration at 0.5 h [1] [ng/mL] | concentration at 1.5 h [2] [ng/mL] | EC50 (Estrogen receptor beta) [µM] | concentration at 4 h [3] [nM] | EC50 [4] [µM] | Drug uptake [6] [ng/mL] | bioavailability [7] [%] | Drug uptake (Liver [8]) [ng/mL] | Drug uptake [9] [ng/mL] | Drug uptake (Liver [10]) [ng/mL] | Vd (Mus musculus [12]) [L/kg] | Vd (Mus musculus [13]) [L/kg] | clearance [14] [mL/min/kg] | concentration at 4 h [15] [ng/mL] | Drug uptake [16] [ng/mL] | EC50 [18] [µM] | concentration at 10 min [19] [ng/mL] | concentration at 24 h [20] [nM] | Drug uptake [21] [ng/mL] | concentration at 0.5 h [22] [ng/mL] | Compound | further results
531 | 370 | > 10 | 344 | > 10 | 173 | 16.1 | 172 | 150 | 23 | 5.2 | 1.24 | 11.9 | 52 | 10013 | > 10 | 437 | 11 | 2807 | 325 | CN(Cc1ccc(C(=O)O)cc1)c1ccc(OCc2c(-c3c(Cl)cccc3Cl)noc2C2CC2)nc1C(F)(F)F | Activity (Mus musculus [5]): 97.2 mg/dL; concentration at 4 h [11]: 94 ng/mL; Drug uptake (Liver [17]): 17 ng/mL; Drug uptake [23]: 1446 ng/mL; Activity (Mus musculus [24]): Active; Drug uptake [25]: 47638 ng/mL
420 | 267 | > 10 | 512 | > 10 | 472 | 16.2 | 2872 | 4261 | 262 | 5.26 | 0.931 | 16.8 | 14 | 11927 | > 10 | 1600 | 3 | 18928 | 361 | CC(C)c1onc(-c2c(Cl)cccc2Cl)c1COc1ccc(N(C)Cc2ccc(C(=O)O)cc2)c(C(F)(F)F)n1 | Drug uptake (Liver [26]): 372 ng/mL; Drug uptake (Liver [27]): 134 ng/mL; Drug uptake [23]: 1697 ng/mL; Activity (Mus musculus [24]): Active; Drug uptake [25]: 22443 ng/mL
